One assay concerns the target T1, GluRδ2^Lc R530K (Rattus norvegicus, UniProt Q63226, A654T/R530K).
T1 sequence (Q63226 24-1007 R530K/A654T): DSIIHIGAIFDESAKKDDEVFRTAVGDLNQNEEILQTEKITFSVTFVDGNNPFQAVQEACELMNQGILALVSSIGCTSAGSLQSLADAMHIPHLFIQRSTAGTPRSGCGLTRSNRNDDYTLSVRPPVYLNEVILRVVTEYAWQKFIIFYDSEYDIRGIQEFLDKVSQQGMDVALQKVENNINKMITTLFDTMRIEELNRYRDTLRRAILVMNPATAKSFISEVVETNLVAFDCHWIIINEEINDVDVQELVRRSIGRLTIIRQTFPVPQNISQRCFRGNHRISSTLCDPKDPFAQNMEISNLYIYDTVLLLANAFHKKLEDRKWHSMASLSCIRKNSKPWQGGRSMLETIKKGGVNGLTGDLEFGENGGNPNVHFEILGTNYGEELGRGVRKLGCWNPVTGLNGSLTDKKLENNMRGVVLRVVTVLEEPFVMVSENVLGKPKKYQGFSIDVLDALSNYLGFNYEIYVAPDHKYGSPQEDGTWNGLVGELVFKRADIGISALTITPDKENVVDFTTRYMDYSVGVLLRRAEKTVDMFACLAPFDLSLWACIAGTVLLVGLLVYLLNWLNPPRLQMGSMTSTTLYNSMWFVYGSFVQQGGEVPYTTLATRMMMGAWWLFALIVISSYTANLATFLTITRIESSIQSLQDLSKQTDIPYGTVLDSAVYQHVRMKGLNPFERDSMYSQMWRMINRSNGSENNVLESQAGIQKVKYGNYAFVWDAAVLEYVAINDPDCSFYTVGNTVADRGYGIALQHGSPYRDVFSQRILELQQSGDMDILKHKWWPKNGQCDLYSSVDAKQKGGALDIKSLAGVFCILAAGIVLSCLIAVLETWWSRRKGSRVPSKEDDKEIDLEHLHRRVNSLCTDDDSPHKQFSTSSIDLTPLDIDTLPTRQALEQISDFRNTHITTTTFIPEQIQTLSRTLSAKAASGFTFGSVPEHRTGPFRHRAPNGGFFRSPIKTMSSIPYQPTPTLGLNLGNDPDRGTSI
Description: Two-electrode voltage-clamp recordings in Xenopus oocytes, GluRδ2^Lc R530K. The conditions noted are these: 3 mM Ca^2+; baseline spontaneously active current; ± SEM. The assay is classed as cell-based. The gist of the method: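 Oocytes expressing the Lc mutant were kept in 25 μM NASP to prevent cytotoxicity. Two-electrode voltage clamp at −40 mV and 23°C, 24–72 h after cRNA injection. Bath: 90 mM NaCl, 3 mM KCl, 0.5 mM BaCl2, 10 mM HEPES, pH 7.6. Choline or NMDG chloride balanced Cl− and osmolarity. Values are fold increase over the Ca2+-free spontaneously active baseline on applying 3 mM Ca2+, given as mean ± SEM over oocytes.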
(In two-electrode clamp one electrode senses voltage and the other passes current.)

In the next assay the target is T2, GluRδ2^Wt (Rattus norvegicus, UniProt Q63226).
T2 sequence (Q63226 24-1007): T1 sequence (Q63226 24-1007 R530K/A654T) with K507R, T631A
Conditions: ref Naur et al., 2007; cited from earlier work.

The structures appear in SMILES notation. Positions count from the first letter of the chain named.

Take `[Ca+2]` [Ca^2+, calcium]: the “Ca^2+ potentiation (relative to baseline)” value on GluRδ2^Lc R530K amounted to 3.3 ± 0.20 fold.
With `N[C@H](CO)C(=O)O` [D-serine], the “activation of currents at recombinant GluRδ2^Wt by D-serine” value at GluRδ2^Wt is listed as “fails to activate currents”.

Source of the values: PMC2806602 (The Journal of neuroscience : the official journal of the …, 2009).
